Where only a bound is given, the exact number is not on record here.

In experiment [1] the target is T1, IgG receptor FcRn large subunit p51 (Homo sapiens, UniProt P55899). Nature of the experiment: Inhibition of human IgG binding to soluble human FcRn by ELISA. The essentials: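 Biotinylated soluble human FcRn immobilized on neutravidin plates, incubated with hIgG (3 nM, constant) and peptide at varying concentrations for 2 h at 37 °C. After washing, bound hIgG detected with peroxidase-conjugated hIgG-specific Fab fragments.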
For orientation: In an ELISA, binding on a coated surface is turned into a signal by an enzyme label.

Experiment [2] concerns the target T1, IgG receptor FcRn large subunit p51. The experiment in a line: Binding affinity to human FcRn at pH 6 by surface plasmon resonance assay. The procedure, abridged: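 Soluble human FcRn coupled to the dextran surface of a CM5 chip; peptide dilutions flowed over the chip. The equilibrium response at each dilution was plotted against concentration and fitted to a steady-state affinity model to give Kd.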

T1 sequence (P55899 whole entry, the tested form may be a part): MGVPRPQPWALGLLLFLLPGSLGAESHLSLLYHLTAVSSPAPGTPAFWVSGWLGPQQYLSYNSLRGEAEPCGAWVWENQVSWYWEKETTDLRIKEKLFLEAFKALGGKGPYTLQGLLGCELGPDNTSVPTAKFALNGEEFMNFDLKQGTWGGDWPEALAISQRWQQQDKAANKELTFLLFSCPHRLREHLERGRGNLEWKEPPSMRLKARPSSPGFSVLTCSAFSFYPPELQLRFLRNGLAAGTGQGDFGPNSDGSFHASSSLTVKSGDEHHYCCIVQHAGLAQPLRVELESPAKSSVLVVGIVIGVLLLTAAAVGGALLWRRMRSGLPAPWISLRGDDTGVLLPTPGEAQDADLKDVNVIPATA

On to `CC(C)C[C@@H](C(=O)N[C@@H](Cc1ccc(O)cc1)C(=O)N1CCC[C@H]1C(=O)N[C@@H](CS)C(=O)O)N(C)C(=O)CN(C)C(=O)CNC(=O)[C@H](CCc1ccccc1)NC(=O)[C@H](Cc1cnc[nH]1)NC(=O)CNC(=O)[C@@H](NC(=O)[C@@H](NC(=O)[C@H](Cc1ccccc1)NC(=O)[C@H](CCCNC(=N)N)NC(=O)[C@@H](N)CCC(N)=O)C(C)(C)S)[C@@H](C)O`, for which the IC50 in experiment [1] stood at 16 µM. In addition, in experiment [2], the Kd amounted to 230 µM.

Compound `CC(C)C[C@H](NC(=O)CNC(=O)CNC(=O)[C@H](Cc1ccccc1)NC(=O)[C@H](Cc1cnc[nH]1)NC(=O)CNC(=O)[C@@H](NC(=O)[C@@H](NC(=O)[C@H](Cc1ccccc1)NC(=O)[C@H](CCCNC(=N)N)NC(=O)[C@@H](N)CCC(N)=O)C(C)(C)S)[C@@H](C)O)C(=O)N[C@@H](Cc1ccc(O)cc1[N+](=O)[O-])C(=O)N1CCC[C@H]1C(=O)N[C@@H](CS)C(=O)N[C@@H](CC(N)=O)C(=O)NCC(=O)N1CCC[C@H]1C(=O)O` gave an IC50 in experiment [1] of over 125 µM. This compound also came in with a Kd in experiment [2] of 290 µM.

With H-TGHFGGLYP-OH, the IC50 in experiment [1] is over 250 µM. The compound further yielded a Kd in experiment [2] of over 250 µM.

Consider `CC(C)C[C@H](NC(=O)[C@@H](C)NC(=O)[C@@H](C)NC(=O)[C@H](Cc1ccccc1)NC(=O)[C@H](Cc1cnc[nH]1)NC(=O)CNC(=O)[C@@H](NC(=O)[C@H](CS)NC(=O)[C@H](Cc1ccccc1)NC(=O)[C@H](CCCN=C(N)N)NC(=O)[C@@H](N)CCC(N)=O)[C@@H](C)O)C(=O)N[C@@H](Cc1ccc(O)cc1)C(=O)N1CCC[C@H]1C(=O)N[C@@H](CS)C(=O)N[C@@H](CC(N)=O)C(=O)NCC(=O)N1CCC[C@H]1C(=O)O`, for which the IC50 in experiment [1] stood at 69 µM. For the same compound, the equilibrium dissociation constant (Kd) in experiment [2] came to 22 µM.

`CC(C)C[C@H](NC(=O)CNC(=O)[C@H](C)NC(=O)[C@H](Cc1ccccc1)NC(=O)[C@H](Cc1cnc[nH]1)NC(=O)CNC(=O)[C@@H](NC(=O)[C@H](CS)NC(=O)[C@H](Cc1ccccc1)NC(=O)[C@H](CCCNC(=N)N)NC(=O)[C@@H](N)CCC(N)=O)[C@@H](C)O)C(=O)N[C@@H](Cc1ccc(O)cc1)C(=O)N1CCC[C@H]1C(=O)N[C@@H](CS)C(=O)N[C@@H](CC(N)=O)C(=O)NCC(=O)N1CCC[C@H]1C(=O)O`: the IC50 in experiment [1] is over 125 µM. Moreover, in experiment [2], the Kd is 230 µM.

With `CC(C)C[C@H](NC(=O)CNC(=O)CNC(=O)[C@H](Cc1ccccc1)N(C)C(=O)[C@H](Cc1cnc[nH]1)NC(=O)CNC(=O)[C@@H](NC(=O)[C@@H](NC(=O)[C@H](Cc1ccccc1)NC(=O)[C@H](CCCN=C(N)N)NC(=O)[C@@H](N)CCC(N)=O)C(C)(C)S)[C@@H](C)O)C(=O)N[C@@H](Cc1ccc(O)cc1)C(=O)N1CCC[C@H]1C(=O)N[C@@H](CS)C(=O)N[C@@H](CC(N)=O)C(=O)NCC(=O)N1CCC[C@H]1C(=O)O`, the Kd in experiment [2] was over 250 µM.

`CC(C)C[C@H](NC(=O)CNC(=O)CNC(=O)[C@H](Cc1ccccc1)NC(=O)[C@H](Cc1cnc[nH]1)NC(=O)CNC(=O)[C@@H](NC(=O)[C@H](CCS)NC(=O)[C@H](Cc1ccccc1)NC(=O)[C@H](CCCNC(=N)N)NC(=O)[C@@H](N)CCC(N)=O)[C@@H](C)O)C(=O)N[C@@H](Cc1ccc(O)cc1)C(=O)N1CCC[C@H]1C(=O)N[C@H](C(=O)N[C@@H](CC(N)=O)C(=O)NCC(=O)N1CCC[C@H]1C(=O)O)C(C)(C)S`: the Kd in experiment [2] is 2.1 µM.

`CC(C)C[C@H](NC(=O)CNC(=O)CNC(=O)[C@H](Cc1ccccc1)NC(=O)[C@H](Cc1cnc[nH]1)NC(=O)CNC(=O)[C@@H](NC(=O)[C@H](NC(=O)[C@H](Cc1ccccc1)NC(=O)[C@H](CCCNC(=N)N)NC(=O)[C@@H](N)CCC(N)=O)C(C)(C)S)[C@@H](C)O)C(=O)N[C@H](Cc1ccc(O)cc1)C(=O)N1CCC[C@H]1C(=O)N[C@H](CS)C(=O)N[C@@H](CC(N)=O)C(=O)NCC(=O)N1CCC[C@H]1C(=O)O` displayed a Kd in experiment [2] of over 250 µM.

As to `CC(C)C[C@@H](NC(=O)CNC(=O)CNC(=O)[C@@H](Cc1ccccc1)NC(=O)[C@H](Cc1cnc[nH]1)NC(=O)CNC(=O)[C@@H](NC(=O)[C@H](NC(=O)[C@H](Cc1ccccc1)NC(=O)[C@H](CCCNC(=N)N)NC(=O)[C@@H](N)CCC(N)=O)C(C)(C)S)[C@@H](C)O)C(=O)N[C@@H](Cc1ccc(O)cc1)C(=O)N1CCC[C@H]1C(=O)N[C@H](CS)C(=O)N[C@@H](CC(N)=O)C(=O)NCC(=O)N1CCC[C@H]1C(=O)O`, the Kd in experiment [2] was over 250 µM.

For the compound `Cc1ccc(C[C@H](NC(=O)[C@H](Cc2cnc[nH]2)NC(=O)CNC(=O)[C@@H](NC(=O)[C@@H](NC(=O)[C@H](Cc2ccccc2)NC(=O)[C@H](CCCN=C(N)N)NC(=O)[C@@H](N)CCC(N)=O)C(C)(C)S)[C@@H](C)O)C(=O)NCC(=O)NCC(=O)N[C@@H](CC(C)C)C(=O)N[C@@H](Cc2ccc(O)cc2)C(=O)N2CCC[C@H]2C(=O)N[C@@H](CS)C(=O)N[C@@H](CC(N)=O)C(=O)NCC(=O)N2CCC[C@H]2C(=O)O)cc1`, in experiment [2], the dissociation constant (Kd) turned out to be 0.2 µM.

In experiment [2], `CC(C)C[C@H](NC(=O)CNC(=O)CNC(=O)[C@H](Cc1ccc([N+](=O)[O-])cc1)NC(=O)[C@H](Cc1cnc[nH]1)NC(=O)CNC(=O)[C@@H](NC(=O)[C@@H](NC(=O)[C@H](Cc1ccccc1)NC(=O)[C@H](CCCN=C(N)N)NC(=O)[C@@H](N)CCC(N)=O)C(C)(C)S)[C@@H](C)O)C(=O)N[C@@H](Cc1ccc(O)cc1)C(=O)N1CCC[C@H]1C(=O)N[C@@H](CS)C(=O)N[C@@H](CC(N)=O)C(=O)NCC(=O)N1CCC[C@H]1C(=O)O` yielded a Kd of 84 µM.

For the compound `CC(C)C[C@H](NC(=O)CNC(=O)CNC(=O)[C@H](Cc1ccc(N)cc1)NC(=O)[C@H](Cc1cnc[nH]1)NC(=O)CNC(=O)[C@@H](NC(=O)[C@@H](NC(=O)[C@H](Cc1ccccc1)NC(=O)[C@H](CCCN=C(N)N)NC(=O)[C@@H](N)CCC(N)=O)C(C)(C)S)[C@@H](C)O)C(=O)N[C@@H](Cc1ccc(O)cc1)C(=O)N1CCC[C@H]1C(=O)N[C@@H](CS)C(=O)N[C@@H](CC(N)=O)C(=O)NCC(=O)N1CCC[C@H]1C(=O)O`, binding in experiment [2] was put at a Kd of 1 µM.

Compound `CC(C)C[C@H](NC(=O)CNC(=O)CNC(=O)[C@H](Cc1ccccc1)NC(=O)[C@H](Cc1cnc[nH]1)NC(=O)CNC(=O)[C@@H](NC(=O)[C@H](NC(=O)[C@H](Cc1ccccc1)NC(=O)[C@H](CCCNC(=N)N)NC(=O)[C@@H](N)CCC(N)=O)C(C)(C)S)[C@@H](C)O)C(=O)N[C@@H](Cc1ccc(O)cc1)C(=O)N1CCC[C@@H]1C(=O)N[C@H](CS)C(=O)N[C@@H](CC(N)=O)C(=O)NCC(=O)N1CCC[C@H]1C(=O)O` came in with a Kd in experiment [2] of over 250 µM.

In experiment [2], `CC(C)C[C@H](NC(=O)CNC(=O)[C@@H](CC(=O)O)NC(=O)[C@H](Cc1ccccc1)NC(=O)[C@H](Cc1cnc[nH]1)NC(=O)CNC(=O)[C@@H](NC(=O)[C@@H](NC(=O)[C@H](Cc1ccccc1)NC(=O)[C@H](CCCN=C(N)N)NC(=O)[C@@H](N)CCC(N)=O)C(C)(C)S)[C@@H](C)O)C(=O)N[C@@H](Cc1ccc(O)cc1)C(=O)N1CCC[C@H]1C(=O)N[C@@H](CS)C(=O)N[C@@H](CC(N)=O)C(=O)NCC(=O)N1CCC[C@H]1C(=O)O` came in with a Kd of 0.58 µM.

For `CC(C)C[C@H](NC(=O)CNC(=O)CN(C)C(=O)[C@H](Cc1ccccc1)NC(=O)[C@H](Cc1cnc[nH]1)NC(=O)CNC(=O)[C@@H](NC(=O)[C@@H](NC(=O)[C@H](Cc1ccccc1)NC(=O)[C@H](CCCN=C(N)N)NC(=O)[C@@H](N)CCC(N)=O)C(C)(C)S)[C@@H](C)O)C(=O)N[C@@H](Cc1ccc(O)cc1)C(=O)N1CCC[C@H]1C(=O)N[C@@H](CS)C(=O)N[C@@H](CC(N)=O)C(=O)NCC(=O)N1CCC[C@H]1C(=O)O`, in experiment [2], binding was put at a Kd of 2 µM.

By IC50 is commonly meant the concentration at which inhibition is half-maximal. Low readings indicate greater potency in that assay, high ones weaker potency in that assay. The term Kd denotes the concentration at which binding is half-saturated.
